Data as given in ChEMBL document CHEMBL5136969, “A niclosamide-tobramycin hybrid adjuvant potentiates cefiderocol against P. aeruginosa” (2021).
Active and inactive are the calls of the source.

Key:
Staphylococcus aureus = experiment: Antibacterial activity against methicillin-resistant Staphylococcus aureus ATCC 33592 assessed as reduction in bacterial growth after 18 hrs by microbroth dilution method; type: functional
Outline: (§1)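 Broth microdilution per CLSI in Mueller-Hinton broth (MHB). Overnight cultures were adjusted to 0.5 McFarland in saline, diluted 1:50 in MHB, and added at about 5 × 10^5 CFU/mL final to equal volumes of 2-fold serial dilutions of agent. Incubation was 18 h at 37 °C. MIC was the lowest concentration with no visible turbidity, confirmed by absorbance at 590 nm.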

Pseudomonas aeruginosa [1] = experiment: Potentiation of moxifloxacin-induced antibiotic activity against Pseudomonas aeruginosa PA264 assessed as MIC fold reduction in ID-CAMHB condition at 8 ug/ml after 18 hrs by microbroth dilution method; type: functional, organism-based; conditions: dose 8.0 µg/ml
Pseudomonas aeruginosa [2] = experiment: Potentiation of niclosamide-induced antibiotic activity against Pseudomonas aeruginosa PAO1 assessed as MIC fold reduction at 8 ug/ml after 18 hrs by microbroth dilution method; type: functional; conditions: dose 8 µg/ml
Acinetobacter baumannii [3] = experiment: Potentiation of vancomycin-induced antibiotic activity against Acinetobacter baumannii ATCC 17978 assessed as MIC fold reduction at 8 ug/ml after 18 hrs by microbroth dilution method; type: functional; conditions: dose 8 µg/ml
Pseudomonas aeruginosa [4] = experiment: Antibacterial activity against MDR clinical isolate Pseudomonas aeruginosa PA108590 assessed as reduction in bacterial growth after 18 hrs by microbroth dilution method; type: functional
Outline: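 CLSI broth microdilution. Overnight cultures were adjusted in saline to 0.5 McFarland, diluted 1:50 in Mueller-Hinton broth (MHB), and inoculated at about 5 × 10^5 CFU/mL. Agents were 2-fold serially diluted in MHB, mixed 1:1 with inoculum, and held at 37 °C for 18 h. MIC was the lowest concentration with no visible turbidity, confirmed at 590 nm.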

Pseudomonas aeruginosa [5] = experiment: Potentiation of moxifloxacin-induced antibiotic activity against Pseudomonas aeruginosa PAO1 assessed as reduction in microbial growth at 8 ug/ml up to 24 hrs by microbroth dilution method; type: functional; conditions: dose 8 µg/ml
Escherichia coli [6] = experiment: Potentiation of pleuromutilin-induced antibiotic activity against Escherichia coli ATCC 25922 assessed as MIC fold reduction at 8 ug/ml after 18 hrs by microbroth dilution method; type: functional; conditions: dose 8 µg/ml
Pseudomonas aeruginosa [7] = experiment: Potentiation of cefotaxime-induced antibiotic activity against MDR clinical isolate Pseudomonas aeruginosa PA264 assessed as MIC fold reduction at 8 ug/ml after 18 hrs by microbroth dilution method; type: functional, organism-based; conditions: dose 8.0 µg/ml
Outline: (§2)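 Adjuvant held at a fixed 8 μg/mL while the antibiotic was 2-fold serially diluted in Mueller-Hinton broth (MHB), per CLSI microbroth dilution. Overnight cultures were adjusted in saline to 0.5 McFarland, then diluted 1:50 in MHB to about 5 × 10^5 CFU/mL final, and incubated 18 h at 37 °C. MIC was the lowest concentration with no visible turbidity, confirmed at 590 nm. Fold potentiation = MIC alone / MIC with adjuvant.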

Pseudomonas aeruginosa [8] = experiment: Antibacterial activity against MDR clinical isolate Pseudomonas aeruginosa PA264 assessed as reduction in bacterial growth after 18 hrs by microbroth dilution method; type: functional; outline: as §1
Escherichia coli [9] = experiment: Antibacterial activity against Escherichia coli 107115 assessed as reduction in bacterial growth after 18 hrs by microbroth dilution method; type: functional
Outline: (§3)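 CLSI microbroth dilution in MHB. Overnight cultures were adjusted to 0.5 McFarland in saline, diluted 1:50, and inoculated at about 5 × 10^5 CFU/mL. Agents were 2-fold serially diluted and incubated 18 h at 37 °C. MIC is the lowest concentration without visible turbidity, confirmed by absorbance at 590 nm. Medium with and without cells served as controls.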

Acinetobacter baumannii [10] = experiment: Potentiation of piperacilin-induced antibiotic activity against Acinetobacter baumannii ATCC 17978 assessed as MIC fold reduction at 8 ug/ml after 18 hrs by microbroth dilution method; type: functional; conditions: dose 8 µg/ml
Pseudomonas aeruginosa [11] = experiment: Potentiation of moxifloxacin-induced antibiotic activity against Pseudomonas aeruginosa PA263 assessed as MIC fold reduction in ID-CAMHB condition at 8 ug/ml after 18 hrs by microbroth dilution method; type: functional, organism-based; conditions: dose 8.0 µg/ml
Pseudomonas aeruginosa [12] = experiment: Potentiation of cefiderocol-induced antibiotic activity against […] Pseudomonas aeruginosa PAO1 assessed as MIC fold reduction at 8 ug/ml after 18 hrs by microbroth dilution method; type: functional, organism-based; conditions: dose 8.0 µg/ml
Outline: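 Initial screen in MHB using a fixed 8 μg mL−1 of adjuvant combined with each antibiotic under 2-fold dilution. Broth microdilution used about 5 × 10^5 CFU/mL at 37 °C for 18 h, with visible turbidity read and confirmed at 590 nm. Fold-potentiation = antibiotic MIC alone ÷ antibiotic MIC with adjuvant.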

Pseudomonas aeruginosa [13] = experiment: Potentiation of cindamycin-induced antibiotic activity against Pseudomonas aeruginosa PAO1 assessed as MIC fold reduction at 8 ug/ml after 18 hrs by microbroth dilution method; type: functional; conditions: dose 8 µg/ml; outline: as §2
Escherichia coli [14] = experiment: Potentiation of rifampicin-induced antibiotic activity against Escherichia coli ATCC 25922 assessed as MIC fold reduction at 8 ug/ml after 18 hrs by microbroth dilution method; type: functional; conditions: dose 8 µg/ml
Pseudomonas aeruginosa [15] = experiment: Antibacterial activity against MDR clinical isolate Pseudomonas aeruginosa PA101885 assessed as reduction in bacterial growth after 18 hrs in presence of cefiderocol by microbroth dilution method; type: functional
Outline: (§4)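 Checkerboard in MHB (iron-replete, not iron-depleted CAMHB). Cefiderocol was 2-fold serially diluted along one axis and the adjuvant along the other. Inoculum was 0.5 McFarland diluted 1:50, about 5 × 10^5 CFU/mL final. Incubation was 18 h at 37 °C, with turbidity read visually and confirmed at 590 nm. FIC was the MIC in combination over the MIC alone for each agent, and the FIC index was their sum. Cut-offs were ≤0.5 synergy, >0.5–4 additive, >4 antagonism.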

Klebsiella pneumoniae = experiment: Antibacterial activity against Klebsiella pneumoniae KP116381 assessed as potentiation of cefiderocol antibacterial activity by measuring FIC after 18 hrs by microbroth dilution method; type: functional
Outline: (§5)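 Checkerboard in MHB. Cefiderocol was 2-fold serially diluted along one axis and the adjuvant along the other. Inoculum was prepared from 0.5 McFarland saline suspensions diluted 1:50 in MHB, giving about 5 × 10^5 CFU/mL final. Plates ran 18 h at 37 °C, with turbidity confirmed at 590 nm. FIC = combination MIC ÷ MIC alone for each agent, and FIC index = sum of both. Interpretation: ≤0.5 synergy, >0.5–4 additive, >4 antagonism.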

Pseudomonas aeruginosa [16] = experiment: Antibacterial activity against MDR clinical isolate Pseudomonas aeruginosa PA264 assessed as potentiation of cefiderocol antibacterial activity by measuring FIC index after 18 hrs by microbroth dilution method; type: functional; outline: as §4
Pseudomonas aeruginosa [17] = experiment: Antibacterial activity against MDR clinical isolate Pseudomonas aeruginosa PA260 assessed as potentiation of cefiderocol antibacterial activity by measuring FIC index after 18 hrs by microbroth dilution method; type: functional; outline: as §5
Escherichia coli [18] = experiment: Antibacterial activity against Escherichia coli 94474 assessed as reduction in bacterial growth after 18 hrs in presence of cefiderocol by microbroth dilution method; type: functional
Outline: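 Checkerboard in Mueller-Hinton broth: cefiderocol 2-fold diluted on one axis, adjuvant 2-fold on the other. Overnight cultures were adjusted to 0.5 McFarland in saline, diluted 1:50 in MHB, and inoculated at about 5 × 10^5 CFU/mL. Incubation was 18 h at 37 °C. Turbidity was read visually and confirmed at 590 nm. FIC index = FIC of antibiotic + FIC of adjuvant; ≤0.5 synergy, >4 antagonism.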

Enterobacter cloacae = experiment: Antibacterial activity against Enterobacter cloacae 118564 assessed as reduction in bacterial growth after 18 hrs by microbroth dilution method; type: functional; outline: as §3

NC[C@H]1O[C@H](O[C@H]2[C@H](OCCCCc3cn(-c4ccc(NC(=O)c5cc(Cl)ccc5O)cc4)nn3)[C@@H](O[C@H]3O[C@H](CO)[C@@H](O)[C@H](N)[C@H]3O)[C@H](N)C[C@@H]2N)[C@H](N)C[C@@H]1O
MIC (Staphylococcus aureus): > 128 µg/mL
Activity (Pseudomonas aeruginosa [1]): Active
fold change (FC) (Pseudomonas aeruginosa [2]): 4
fold change (FC) (Acinetobacter baumannii [3]): 4
MIC (Pseudomonas aeruginosa [4]): > 128 µg/mL
Activity (Pseudomonas aeruginosa [5]): >3 log10CFU/ml
fold change (FC) (Escherichia coli [6]): 4
Activity (Pseudomonas aeruginosa [7]): Active
MIC (Pseudomonas aeruginosa [8]): > 128 µg/mL
MIC (Escherichia coli [9]): > 128 µg/mL
fold change (FC) (Acinetobacter baumannii [10]): 4
Activity (Pseudomonas aeruginosa [11]): Active
Activity (Pseudomonas aeruginosa [12]): Active
fold change (FC) (Pseudomonas aeruginosa [13]): 4
fold change (FC) (Escherichia coli [14]): 4
MIC (Pseudomonas aeruginosa [15]): 2 µg/mL
FIC (Klebsiella pneumoniae): 0.5
FIC (Pseudomonas aeruginosa [16]): 0.125
FIC (Pseudomonas aeruginosa [17]): 0.063
MIC (Escherichia coli [18]): 8 µg/mL
MIC (Enterobacter cloacae): > 128 µg/mL
